Assay outcomes: PubChem, several laboratories
Rin1 Abl inh: inhibitors of human Rin1-Abl protein interaction. AID 588664. P00519+Q13671. inhibition, % at 7.35 µM. TR-FRET Rin1/Abl binding, biochemical. 360,000 tested, 0.4% active; in the data active = inhibition above about 5%, passing the limit was not always enough
SKN-1 block: blocks SKN-1 activity in C. elegans | C. elegans VP596 Pgst-4::GFP/RFP ratio, acrylamide-induced, 24 h | inhibition, % at 21.8 µM | 360,000 tested, 0.49% active | AID 624304;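 active = interference check ratio from 0.5 to 1.5 plus GFP to RFP signal ratio inhibition reaching or exceeding a fixed threshold, cut at about 30% in these data, passing the limit was not always enough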
Myeloid diff MLP: myeloid differentiation induction | calls only at 10 µM | ER-HoxA9 myeloid progenitors, lysozyme-GFP differentiation, flow cytometry | 360,000 tested, 1% active;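 active = normalized GFP-positive differentiation at or above the plate's own cutoff, the solvent-only control mean plus 3 SD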;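 also: cells exposed to compound for four days before flow analysis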
GRK2 aptamer HTS: human GRK2 inhibition via aptamer displacement. inhibition of aptamer binding, % at 10 µM. bead flow cytometry, FAM-aptamer displacement from GRK2. 330,000 tested, 0.59% active. AID 488847;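 active = inhibition of aptamer binding above 40%, roughly 3 SD of noise, on plates passing a quality check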;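 also: median bead fluorescence of bound FAM aptamer so fluorescent compounds give negative values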
Target sequence (P25098 whole entry, looked up): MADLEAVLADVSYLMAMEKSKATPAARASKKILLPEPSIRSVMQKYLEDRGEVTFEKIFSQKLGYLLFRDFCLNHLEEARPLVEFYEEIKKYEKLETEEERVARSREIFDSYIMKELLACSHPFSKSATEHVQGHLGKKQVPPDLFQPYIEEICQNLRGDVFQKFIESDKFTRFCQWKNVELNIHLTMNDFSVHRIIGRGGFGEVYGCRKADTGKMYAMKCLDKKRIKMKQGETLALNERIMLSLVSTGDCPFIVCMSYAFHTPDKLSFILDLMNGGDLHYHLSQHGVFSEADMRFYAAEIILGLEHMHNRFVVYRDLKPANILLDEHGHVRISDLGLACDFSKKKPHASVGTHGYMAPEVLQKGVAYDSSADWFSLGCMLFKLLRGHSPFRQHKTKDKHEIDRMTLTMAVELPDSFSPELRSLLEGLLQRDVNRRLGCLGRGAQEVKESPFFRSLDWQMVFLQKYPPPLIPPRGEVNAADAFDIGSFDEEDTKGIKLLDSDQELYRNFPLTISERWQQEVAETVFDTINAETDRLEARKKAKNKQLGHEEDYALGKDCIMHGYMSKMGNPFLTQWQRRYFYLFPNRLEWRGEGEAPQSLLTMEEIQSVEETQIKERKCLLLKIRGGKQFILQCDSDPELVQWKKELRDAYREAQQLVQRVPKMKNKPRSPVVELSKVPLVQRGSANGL
T cell modulator: T cell immune modulation candidate; AID 2052; response (vesicle binding), % at 7 µM; 330,000 tested, 0.068% active; 2C CD8+ T cell-vesicle binding, flow cytometry; stronger effect = lower value;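 active = response, share of CD8 T cells binding vesicles, and their 90th percentile fluorescence all below set limits, cut at about 80% in these data, passing the limit was not always enough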;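 also: values below 100% mean blocked vesicle binding to the CD8+ T cells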
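Assay system: 2C TCR transgenic mouse naive CD8+ T cells, MACS-purified | Read-out: CD8+ gate FL2 mean fluorescence as % of same-row positive control | Signal: High-throughput flow cytometry with anti-B7-1 and anti-CD8 staining | Timing: Binding step 1.5 h, 37 °C, antibody labelling 20 min, ice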
Rce1 inhib: blocks yeast Ras-converting enzyme. Q03530. yeast membranes, quenched prenylated peptide cleavage fluorescence. calls only. 290,000 tested, 0.27% active. AID 2563;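 active = fall in fluorescence gain of 50% or more versus controls, with final raw signal at or below 3038400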;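 also: plate controls were neutral control wells for no effect and wells lacking membranes for full effect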
An asterisk follows results filed as active; i = inactive; ? = inconclusive; . = no result shown; + = active, no number. An excerpt weighted towards active compounds, which were near 2.6% of everything screened.

SMILES	Rin1 Abl inh	SKN-1 block	Myeloid diff MLP	GRK2 aptamer HTS	T cell modulator	Rce1 inhib
Cc1ccc(S(=O)(=O)/N=C2/C=C(Sc3ncn[nH]3)C(=O)c3ccccc32)cc1	17.0*	1.9	?	0.0	809.9	.
Nc1cccc2c1C(=O)c1ccc(Cl)cc1C2=O	-7.4	45.5*	i	.	.	.
CCC(C)(C)NC(=O)C(c1ccco1)N(C(=O)c1csnn1)c1cccc(F)c1 (centres undefined)	3.0	-22.0	+	0.0	268.2	i
C[C@H]1CN([C@@H](C)CO)C(=O)CCCn2cc(nn2)CO[C@@H]1CN(C)C(=O)c1ccncc1	0.6	12.8	i	.	.	.
CCCNC(=O)C1(C)CCN(Cc2cc(C(F)(F)F)ccc2Cl)C1 (centres undefined)	-0.2	-3.0	i	.	.	.
CC(C)NC1CCC(Nc2ccnc3cc(Cl)ccc23)CC1 (centres undefined)	1.3	-2.0	+	.	.	.
Cc1cc(=O)oc2c(C)c(OCC(=O)NCCCN3CCOCC3)ccc12	2.4	-10.9	i	29.0	378.5	i
COc1ccc(C(CNC(=O)c2ccc(OCc3csc(C)n3)cc2)N2CCCC2)cc1 (centres undefined)	1.9	1.6	i	.	.	.
Cc1ccccc1CSc1ccc2nnc(-c3ccccn3)n2n1	-0.3	-5.9	+	1.0	822.6	i
CC(=O)N1c2ccc(S(=O)(=O)N3CCC(C(=O)Nc4cccc(Cl)c4)CC3)cc2CC1C (centres undefined)	-1.1	21.9	?	85.0*	156.5	i
CC1CC(C)CN(C(=O)c2ccc3c(c2NCCO)C(=O)c2ccccc2C3=O)C1 (centres undefined)	-12.0	36.4*	i	0.0	600.7	i
C(#Cc1ccc2c(c1)COc1c3ccccc3nn1-2)c1ccccc1	2.4	37.5*	i	0.0	413.6	i
O=C1c2ccccc2S(=O)(=O)N1CC(O)Cn1ccc2ccccc21 (centres undefined)	-1.4	26.5	+	14.0	340.2	i
CC(=O)Nc1nc(C)nc(-c2ccccc2OC(C)=O)n1	1.0	19.5	i	0.0	249.3	i
CN(C)/N=C/c1ccc(P(c2ccc(/C=N/N(C)C)o2)c2ccc(/C=N/N(C)C)o2)o1	-0.2	4.5	i	1.0	154.5	i
Cc1ccc(C(=O)NNC(=O)c2ccc(NS(=O)(=O)c3cccs3)cc2)o1	-0.5	1.7	i	0.0	420.4	.
O=C(CNC(=S)NC(=O)c1ccc(Cl)cc1)c1ccccc1	2.4	5.8	i	0.0	363.6	i
CCCNc1c(F)c(F)c2c(C)c3ccccc3nc2c1F	-0.9	39.0*	+	0.0	453.2	i
c1ccc(CNc2ncnc3c2cnn3Cc2ccccc2)cc1	1.1	0.3	+	11.0	200.9	i
CN1/C(=C\C(=O)COC(=O)Cn2nnc(-c3ccccc3)n2)C(C)(C)c2ccccc21	-0.5	66.4	+	1.0	512.6	i
CSc1nsc(/C=C/Nc2ccc(F)cc2F)c1C#N	-1.1	11.1	+	98.0*	180.5	i
COc1ccc2nc(C)cc(SCC(=O)N/N=C/c3ccco3)c2c1	-8.6	10.4	i	0.0	209.2	i
CC(Sc1nnc(Cc2ccccc2)o1)C(=O)Nc1ccccc1[N+](=O)[O-] (centres undefined)	-2.8	12.9	i	2.0	370.7	.
Cc1ccc(-c2nc(-c3cccnc3)no2)c(C)c1	0.7	15.3	i	2.0	639.0	i
COc1cc(NS(=O)(=O)c2ccc(Br)cc2)c(OC)cc1NC(=O)c1ccco1	2.9	48.2*	i	1.0	391.0	i
SMILES	Rin1 Abl inh	SKN-1 block	Myeloid diff MLP	GRK2 aptamer HTS	T cell modulator	Rce1 inhib
Nc1nonc1-n1nnc(C(=O)N/N=C/c2ccccc2)c1CSc1ccccc1	-1.3	-2.1	i	3.0	382.0	.
NS(=O)(=O)c1ccc(NC(=S)NCc2ccccc2)cc1	0.0	-12.1	i	0.0	340.3	i
CCOC(=O)N1CCC(N2CCN(S(=O)(=O)c3ccc(C)cc3)CC2)CC1	0.7	-36.4	i	6.0	683.1	i
O=C(CO)C(O)C(O)C(O)CO (centres undefined)	-0.2	-2.1	+	1.0	401.6	.
CN(C)CCCNC(=O)/C(=C\c1ccc(-c2ccc(Br)cc2)o1)NC(=O)c1ccccc1	-2.7	-8.7	+	0.0	204.1	i
COC(=O)c1sc(NC(=O)CSc2nc3cccnc3n2C)nc1C	-0.6	7.5	i	3.0	700.8	i
Cc1ccc(NC(=S)NC(=O)C2CCCC2)cc1C	0.7	0.2	i	1.0	347.3	i
COCCCN1C(=O)c2ccc(C(=O)OCC(=O)N3CCN(c4ccccc4)CC3)cc2C1=O	-3.1	-25.7	i	0.0	445.2	i
CCCCC(=O)N/N=C/c1ccc(-c2ccc([N+](=O)[O-])cc2)o1	-8.5	-2.6	i	6.0	298.8	i
Nc1ccc(CSc2ccc(Cl)cc2)c(Cl)c1	0.1	45.1*	i	.	.	.
CCC(C)(C)C(=O)Nc1ncc(S(=O)(=O)c2ccc([N+](=O)[O-])cc2)s1	-4.8	36.2*	i	0.0	185.6	i
O=C(O)C1=CC[C@@H](c2ccc(Cl)cc2)N(S(=O)(=O)c2ccc(Cl)cc2)[C@H]1c1ccc(F)cc1	2.5	3.2	i	0.0	456.7	.
Cc1cccn2c(=O)c(C=O)c(NCc3ccccc3)nc12	-4.7	-4.5	+	2.0	427.4	i
Cc1cc2c(c(=O)n1CCN(C)C)C(c1ccc(Cl)cc1)C(C#N)=C(N)O2 (centres undefined)	-0.8	19.6	i	0.0	251.4	i
N#CC(C(=O)NCc1ccccc1)c1nc2ccccc2nc1N1CCCC1 (centres undefined)	3.5	-23.1	+	3.0	274.2	i
CN(C)CCCNC(=O)/C(=C/c1ccc(-c2ccc([N+](=O)[O-])cc2)o1)NC(=O)c1ccccc1	-7.3	5.0	+	0.0	402.9	i
C[C@H](NC(=O)C1CCN(S(=O)(=O)c2ccccc2)CC1)C(=O)NCc1cccnc1	-3.9	22.2	i	.	.	.
Cc1ccc(-c2nnn(CC(=O)N(CC(=O)NC(C)C)c3cnc4ccccc4c3)n2)o1	1.4	-12.1	i	0.0	595.9	i
CCCCOC(=O)Nc1nc(C)c(C(=O)OCC)s1	-0.9	-8.5	i	3.0	308.5	+
Cc1cc(C)n2nc(C(=O)NCC(=O)Nc3ccc(F)c(F)c3)nc2n1	-2.9	17.9	i	1.0	801.6	i
CC1CCC(C(C)C)C(OC(=O)C[n+]2cccc(C(N)=O)c2)C1 (centres undefined)	-3.1	37.9*	i	0.0	180.2	i
CCCSc1ccc2nc(-c3ccccc3)cn2c1	-3.1	50.0*	i	4.0	213.0	i
CCOC(=O)Cc1csc(NC(=O)CN2CCOCC2)n1	0.3	-19.1	i	2.0	449.3	i
